The labels stand for the following.
B1: tRNA (parent)
chain: GUUCCGUUGGCGUAAUGGUAACGCGUCUCCCUCCUAAGGAGAAGACUGCGGGUUCGAGUCCCGUACGGAACG

Among the data in the RNAGym collection of RNA variant scans (doi:10.1126/science.aae0568) are yeast fitness values, retold here.

Fewer inactive variants are shown than the library holds.

In this series the parent is B1. The series can be described thus: yeast fitness relative to wild type (ratio to wild type); higher = fitter; tRNA-Arg(CCU), competitive growth, 37 C, YPD. In a few lines: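 Variants of the tRNA-Arg(CCU) gene, chemically synthesised with a 3% per-site mutation rate at 69 sites, were placed at the native genomic locus in Saccharomyces cerevisiae. The pooled strains were competed in YPD at 37°C for 24 hours in six parallel replicates. Gene amplicons from the start population and from each end population were read by 100-nucleotide paired-end sequencing. Darwinian fitness relative to wild type came from changes in genotype frequencies; genotypes needed ≥ 100 starting reads, and estimates < 0.5 were set to 0.5.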
In the case of GUUCCGUUGGCGUAAUGGUACCGCGUCUCCCUCCUAAGGAGACGACUGCGGGUUCGCGUCCCGUACGGAACG, the yeast fitness is ≤ 0.5. In the case of GUUCCGUUGGCGUAAUGGUUACGCGUCCCCCUCCUAAGGUGAAGACUGCGGGUUCGAGUCCCGUACGGAUCG it was ≤ 0.5; in that of GUUCCGUUGGCGUAAUGGUUACGCGCCUCACUCCUAAGGAGAAGACUGCGGGUUCGAGUCCCGUACGGAACG, ≤ 0.5. In the case of GUUCCGUUGGCGUAAUGGUACCGCGUCUCCCUCCUAAGGAGAAGCCGGUGGGUUCGAGUCCCGUACGGAACG it was ≤ 0.5. In the case of GUUCCGUUGGCGUAAUGGUACCGCGUCUCCCUCCUUAGGAGAAGAUUGCGGGUUCGAGUCCCGUACGGAACG it was ≤ 0.5. For GUUCCGUUGGCGUAAUGGUACCGCGUCUCCCUCCUAAGGAGUAGACUGCGGGUUCGAGUCCCGUACGGAACG, the yeast fitness was determined as 0.639. In the case of GUUCCGUUGGCGUAAUGGUACCGCGUCUCCCUCCUAAGGAGAUGACUGCGGGUUCGAGUCCCGUACGGAACG it was 0.902. In the case of GUUCCGUUGGCGUAAUGGUUACGCGUCUCCCUCCCGAGGAGAAGACUGCGGGUUCGAGUCCCGUACGGAACG it was 0.592; in that of GUUCCGUUGGCGUAAUGGUACCGCGUCUCCCUCCUAUGGAGAAGACUGCGGGUUCGAAUCCCGUACGGAACG, ≤ 0.5; in that of GUUCCGUUGGCGUAAUGGUACCGCGUCUCCCUCCUAGGGAGAAGACUGCGGGUUCGAGUCCCGUACGGAACG, 0.638. Under GUUCCGUUGGCGUAAUGGUACCGCGUCUCCCUCCUAUGGAGAAGACUGCGGGUUCGAGUCCCGUACGGAACG stands 0.646; under GUUCCGUUGGCGUAAUGGUACCGCGUCUCCCUCCUAAGGAGAAGCCUGUGGGUUCGAGUCCCGUACAGAACG, ≤ 0.5; under GUUCCGUUGGCGUAAUGGUUACGCGUCUCCCUCCUAAGGAGAAGACUACGGGUUCGAGUCACGUCCGGAACG, ≤ 0.5. Regarding GUUCCGUUGGCGUAAUGGUACCGCGUCUCCCUCCUAAGGAGGAGACUGCGGGUGCGAGUCCCGUACGGAACG, the yeast fitness is 0.555. Under GUUCCGUUGGCGUAAUGGUUACGCGUCUCCCUCCCAAGGAGAAGACUGCGGGUUCGAGACCCGUACGGAACG stands ≤ 0.5.

As to GUUCCGUUGGCGUAAUGGUUACGCGUCUCCCUCCUAAGGAGAAGACUGCGAGGUCGAGUGCCGUACGGAACG, the yeast fitness was ≤ 0.5. As to GUUCCGUUGGCGUAAUGGUUACGCGUCUCCCACCUAAGGAGAAGAGUGCGGGUUCGAGUCCCGUACGGAACG, the yeast fitness was found to be 0.586. In the case of GUUCCGUUGGCGUAAUGGUACCGCGUCUCCCUCCUAAGGAGAAGCCUGUGGGUUCGAGUCCCGCACGGAACG it was ≤ 0.5; in that of GUUCCGUUGGCGUAAUGGUUACGCGCCUCCCUCCUAAGGAGAAGACCGCGGGUUCGAGUCCCGUACGGAGCG, 0.603. Under GUUCCGUUGGCGUAAUGGUUACGCGUCUCCCUCCUAAGGAGAAGACUGCGGGUUCGAGUCCCGAACGGAACG stands 0.821; under GUUCCGUUGGCGUAAUGGUUACGCGUCUCCCUCCUAAGGAGAAGACUGCGGGUUCGAGUCCCGCACGGAACG, 0.902. Regarding GUUCCGUUGGCGUAAUGGUACCGCGUCUCCCUCCUUAGGAGAAGACUGCGGGUUUGAGUCCCGUACGGAACG, the yeast fitness worked out at 0.626. Under GUUCCGUUGGCGUAAUGGUUACGCGUCCCCCUCCUAAGGAGAAAAUUACGGGUUCGAGUGCAGUAGGGAACG stands 0.578. Take GUUCCGUUGGCGUAAUGGUUACGCGUCUCCCUCCUAAGGAGAAGACUGCGGGUUCGAGCCCCGUACGGAACG: the yeast fitness came to 0.917. In the case of GUUCCGUUGGCGUAAUGGUUACGCGUCUCCCUCCUAAGGAGAAGACUGCGGGUUCGAAUCCCGUACGGAACG it was 0.907. In the case of GUUCCGUUGGCGUAAUGGUUACGCGUCACCCUCCUAACGGGAAGACUGCGGGUUCGAGCCCCGUACGGAACG it was 0.637. Consider GUUCCGUUGGCGUAAUGGUUACGCGUCUCCCUCCAAAGGAGAACACUGCGGGUUCGAGUCCCGUACGGAACG, for which the yeast fitness is ≤ 0.5. Under GUUCCGUUGGCGUAAUGGUUACGCGUCACCCUCCUAAGGUGAAGACUGCGGGUUCGAGUCCAGUACGGAACG stands ≤ 0.5. As to GUUCCGUUGGCGUAAUGGUACCGCGUCUCCCUCCUAGGGAGAAGACUGAGGGUUCGAGUCCCGUACGGAACG, the yeast fitness is ≤ 0.5. As for GUUCCGUUGGCGUAAUGGUUACGCGUCUCCCUCCUAAGGAGAAGACUGCAGGUUCGAGUCCCGUACGGAACG, the yeast fitness amounted to 0.88. In the case of GUUCCGUUGGCGUAAUGGUACCGCGUCUCCCUCCUAAGGAGAUGACUGUGGGUUCGAGUCCCGUACGAAACG it was ≤ 0.5; in that of GUUCCGUUGGCGUAAUGGUUACGCGUCUCCCUCCUAAGGAGAAGACAGCGGGUUCGAGUCCCGUACGGUACG, 0.619. In the case of GUUCCGUUGGCGUAAUGGUUACGCGUCUCCCUCCUAAGGAGAAGACUACGGGUUCGAGUCCGGUACGGAACG it was 0.602; in that of GUUCCGUUGGCGUAAUGGUACCGCGUCUCCCUCCUUAGGAGAAGAGUGCGGGUUCGAGUCCAGUACGGCACG, ≤ 0.5. Under GUUCCGUUGGCGUAAUGGUACCGCGUCUCCCUCCUAAGGAGAAGUCAGCGGGAUCGAGUCCCGUACGGAACG stands ≤ 0.5; under GUUCCGUUGGCGUAAUGGUUACGCGUCUCCCUCCCAAGGAGAAGACUGCGGGUUCGGGUCCCGUACGGAACG, 0.546; under GUUCCGUUGGCGUAAUGGUACCGCGUCUCCCUCCUAAGGAGAAGUCUGCGGGUUCGAGUCCCGUACGGAACG, 0.631.
